pIC50: −log10 of the molar value. ≈ marks a conversion by molar mass, not a printed value. Calls of active or inactive are those of the source. No cut-off for these calls is given here.
Columns and labels:
[1] = target: T1, Prostaglandin E2 receptor EP1 subtype (Homo sapiens, UniProt P34995); test: Displacement of [3H]GW875240X from human prostanoid EP1 receptor expressed in CHO-K1 cells after 45 mins by topcount liquid scintillation counting; format: cell-based
T1 sequence (P34995 whole entry): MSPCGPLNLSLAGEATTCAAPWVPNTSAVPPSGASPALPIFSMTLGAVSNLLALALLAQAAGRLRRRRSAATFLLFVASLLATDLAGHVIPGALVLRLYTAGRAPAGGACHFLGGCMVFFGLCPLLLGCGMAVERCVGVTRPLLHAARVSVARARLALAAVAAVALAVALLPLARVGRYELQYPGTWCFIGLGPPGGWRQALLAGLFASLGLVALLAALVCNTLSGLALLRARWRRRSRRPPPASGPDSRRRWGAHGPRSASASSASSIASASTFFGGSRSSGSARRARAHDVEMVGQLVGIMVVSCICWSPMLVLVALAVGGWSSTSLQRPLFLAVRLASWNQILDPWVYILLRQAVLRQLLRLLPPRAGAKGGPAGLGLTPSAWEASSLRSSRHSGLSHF
Method in brief: (§1)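 Radioligand binding at the EP1 receptor. Either [3H]-GW875240X or [3H]-PGE2 is the displaced ligand. Values are pIC50, means of at least three experiments.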

[2] = target: T1, Prostaglandin E2 receptor EP1 subtype; test: Displacement of [3H]PGE2 from human prostanoid EP1 receptor expressed in CHO-K1 cells after 30 mins by topcount liquid scintillation counting; format: cell-based; method in brief: as §1
[3] = Half life in rat at 3 mg/kg, po; format: ADME, organism-based; set-up: dose 3 mg/kg, route oral; conditions: in vivo
Method in brief: (§2)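 Rat oral pharmacokinetics at 3 mg/kg in 1% (w/v) aqueous methylcellulose. Bioavailability and half-life are derived.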

[4] = Volume of distribution at steady state in rat at 1 mg/kg, iv; format: ADME, organism-based; set-up: dose 1 mg/kg, route intravenous; conditions: in vivo, read-out: Vdss
[5] = Drug level in blood of rat complete Freund's adjuvant-induced inflammatory pain model at 3 mg/kg, po after 1 hr; format: ADME, organism-based; set-up: dose 3 mg/kg, route oral; conditions: read-out: Drug uptake
Method in brief: (§3)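 Blood and brain samples are taken from CFA rats after oral dosing in 1% methylcellulose. Sampling is at 1 h post-dose, and at 3 h in the 5 mg/kg study. Concentrations are in µM or nM, n = 7 or n = 6 for blood and n = 3 for brain. The brain:blood ratio is calculated from the same rats.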

[6] = Solubility of the compound in fed state simulated intestinal fluid after 1 hr; format: physicochemical
Method in brief: (§4)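 Solubility is measured after 1 h in water, SGF, FaSSIF and FeSSIF, in µg/mL.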

[7] = Solubility of the compound in simulated gastric fluid after 1 hr; format: physicochemical; method in brief: as §4
P-gp [8] = test: Permeability across MDCK cells expressing p-gp; format: ADME, cell-based, Canis lupus familiaris; conditions: dog, MDCK-MDR1; read-out: permeability
Method in brief: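 MDCK cells. Passive permeability is reported as Pexact (nm/sec), and efflux ratio is used to assess Pgp substrate status.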

Liver microsomes = test: Intrinsic clearance in human liver microsomes; format: ADME, Microsome
[9] = Drug level in brain of rat complete Freund's adjuvant-induced inflammatory pain model at 30 mg/kg, po after 1 hr; format: ADME, organism-based; set-up: dose 30 mg/kg, route oral; conditions: read-out: Drug uptake; method in brief: as §3
[10] = Oral bioavailability in rat at 3 mg/kg; format: ADME, organism-based; conditions: in vivo; method in brief: as §2
[11] = Ratio of drug level in brain to blood in rat complete Freund's adjuvant-induced inflammatory pain model at 30 mg/kg, po after 1 hr; format: ADME, organism-based; set-up: dose 30 mg/kg, route oral; conditions: read-out: BBR; method in brief: as §3
[12] = Half life in rat at 1 mg/kg, iv; format: ADME, organism-based; set-up: dose 1 mg/kg, route intravenous; conditions: in vivo
[13] = Solubility of the compound in fasted state simulated intestinal fluid after 1 hr; format: physicochemical; method in brief: as §4
Rattus norvegicus [14] = test: Analgesic activity in rat assessed as reversal of complete Freund's adjuvant-induced inflammatory pain at 5 mg/kg, po after 1 hr post dose; format: functional, organism-based; set-up: dose 5 mg/kg
Method in brief: (§5)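 Rat CFA inflammatory pain model. Oral dosing in 1% methylcellulose. Hypersensitivity reversal is read by weight bearing, at 1 h post-dose. The 5 mg/kg study was also read at 3 h. Dose-response groups were 3, 10 and 30 mg/kg, or 1, 3 and 10 mg/kg, with ED50 derived. Celecoxib at 10 mg/kg po served as the standard.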

P-gp [15] = test: Efflux ratio of the compound in MDCK cells expressing p-gp; format: ADME, cell-based, Canis lupus familiaris; conditions: dog, MDCK-MDR1
Method in brief: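 MDCK cell monolayers were used to measure permeability. The efflux ratio is reported alongside exact permeability (Pexact, nm/sec) and was used to judge whether the compound is a Pgp substrate.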

[16] = Drug level in blood of rat complete Freund's adjuvant-induced inflammatory pain model at 10 mg/kg, po after 1 hr; format: ADME, organism-based; set-up: dose 10 mg/kg, route oral; conditions: read-out: Drug uptake; method in brief: as §3
Rattus norvegicus [17] = test: Analgesic activity in po dosed rat assessed as reversal of complete Freund's adjuvant-induced inflammatory pain after 1 hr post dose; format: functional; method in brief: as §5
[18] = Ratio of drug level in brain to blood in rat complete Freund's adjuvant-induced inflammatory pain model at 5 mg/kg, po after 3 hrs; format: ADME, organism-based; set-up: dose 5 mg/kg, route oral; conditions: read-out: BBR; method in brief: as §3
[19] = Lipophilicity, log D of compound at pH 7.4 by shake flask method; format: physicochemical; conditions: buffer
Method in brief: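 Log D is determined by the shake flask method at pH 7.4.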

[20] = Blood clearance in rat at 1 mg/kg, iv; format: ADME, organism-based; set-up: dose 1 mg/kg, route intravenous
[21] = Drug level in blood of rat complete Freund's adjuvant-induced inflammatory pain model at 30 mg/kg, po after 1 hr; format: ADME, organism-based; set-up: dose 30 mg/kg, route oral; conditions: read-out: Drug uptake; method in brief: as §3
Rattus norvegicus [22] = test: Analgesic activity in rat assessed as reversal of complete Freund's adjuvant-induced inflammatory pain at 5 mg/kg, po after 3 hrs post dose; format: functional, organism-based; set-up: dose 5 mg/kg; method in brief: as §5
Rattus norvegicus [23] = test: Analgesic activity in rat assessed as reversal of complete Freund's adjuvant-induced inflammatory pain at 30 mg/kg, po after 1 hr post dose relative to 10 mg/kg of celecoxib; format: functional, organism-based; method in brief: as §5
Rattus norvegicus [24] = test: Analgesic activity in rat assessed as reversal of complete Freund's adjuvant-induced inflammatory pain at 10 mg/kg, po after 1 hr post dose; format: functional; method in brief: as §5
Rattus norvegicus [25] = test: Analgesic activity in po dosed rat chronic joint pain model; format: functional
Method in brief: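 Rat joint pain model of chronic inflammatory pain. Oral dosing b.i.d. at 1, 3, 10 and 30 mg/kg, or at 0.3, 1, 3 and 10 mg/kg. Reversal of hypersensitivity is scored, with statistical significance testing, and ED50 is calculated.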

[26] = Ratio of drug level in brain to blood in rat complete Freund's adjuvant-induced inflammatory pain model at 10 mg/kg, po after 1 hr; format: ADME, organism-based; set-up: dose 10 mg/kg, route oral; conditions: read-out: BBR; method in brief: as §3
Blood = test: Fraction unbound in blood of po dosed rat complete Freund's adjuvant-induced inflammatory pain model; format: ADME, organism-based; conditions: in vivo
Brain = test: Fraction unbound in brain of po dosed rat complete Freund's adjuvant-induced inflammatory pain model; format: ADME, organism-based; conditions: in vivo
[27] = Drug level in brain of rat complete Freund's adjuvant-induced inflammatory pain model at 10 mg/kg, po after 1 hr; format: ADME, organism-based; set-up: dose 10 mg/kg, route oral; conditions: read-out: Drug uptake; method in brief: as §3

Cc1cc(C(=O)O)nn1Cc1cc(Cl)cc2cc(-c3ccccc3)oc12
pIC50 [1]: 8.70

Cc1cc(C(=O)NN2CCCCC2)nn1Cc1cc(Cl)cc2cc(C(C)C)oc12
pIC50 [2]: 7.00

Cc1cc(C(=O)NN2CCOCC2)nn1Cc1cc(Cl)cc2cc(C(C)C)oc12
half-life [3]: 1.7 h | Vd [4]: 3 L/kg | concentration at 1 h [5]: 1.95 µM | pIC50 [2]: 7.30 | solubility at 1 h [6]: 71 µg/mL (≈ 170 µM) | solubility at 1 h [7]: 1 µg/mL (≈ 2.4 µM) | Papp (P-gp [8]): 67.1 ×10⁻⁶ cm/s | CL (Liver microsomes): 1.1 mL/min/g | concentration at 1 h [9]: 11.3 µM | bioavailability [10]: 19% | Kp at 1 h [11]: 1.05 | half-life [12]: 0.5 h | solubility at 1 h [13]: 5 µg/mL (≈ 12 µM) | Activity (Rattus norvegicus [14]): Active | efflux ratio (P-gp [15]): 0.9 | concentration at 1 h [16]: 5.61 µM | ED50 (Rattus norvegicus [17]): 14.7 mg/kg | Kp at 3 h [18]: 1.15 | logD [19]: 2.6 | clearance [20]: 85 mL/min/kg | concentration at 1 h [21]: 10.2 µM | Activity (Rattus norvegicus [22]): inactive | Activity (Rattus norvegicus [23]): Active

Cc1cc(C(=O)NC(C)C)nn1Cc1cc(Cl)cc2cc(-c3ccccc3)oc12
pIC50 [1]: 8.00

Cc1cc(NC(=O)C2CCN(CC(F)(F)F)CC2)nn1Cc1cc(Cl)cc2cc(-c3ccccc3)oc12
pIC50 [1]: 7.60

Cc1cc(C(N)=O)nn1Cc1cc(Cl)cc2cc(-c3ccccc3)oc12
pIC50 [1]: 8.30

Cc1cc(C(=O)O)nn1Cc1cc(Cl)cc2cc(C3CC3)oc12
pIC50 [1]: 7.30

Cc1cc(C(=O)NCC2CCNCC2)nn1Cc1cc(Cl)cc2cc(-c3ccccc3)oc12
pIC50 [1]: 7.70

CNCc1ccc(NC(=O)c2cc(C)n(Cc3cc(Cl)cc4cc(C(C)C)oc34)n2)cc1
pIC50 [2]: 7.20

Cc1cc(NC(=O)CC2CCNCC2)nn1Cc1cc(Cl)cc2cc(-c3ccccc3)oc12
pIC50 [1]: 7.20

Cc1cc(C(=O)NCC(O)C(F)(F)F)nn1Cc1cc(Cl)cc2cc(-c3ccccc3)oc12 (stereo not given)
pIC50 [1]: 7.60

Cc1cc(C(=O)O)nn1Cc1cc(Cl)cc2oc(C(C)C)cc12
pIC50 [1]: 6.60

CCCc1cc2cc(Cl)cc(Cn3nc(C(=O)O)cc3C)c2o1
pIC50 [1]: 7.60

Cc1cc(C(=O)NC(C)(C)C)nn1Cc1cc(Cl)cc2cc(-c3ccccc3)oc12
Activity (Rattus norvegicus [24]): 95% | ED50 (Rattus norvegicus [25]): 0.6 mg/kg | Kp at 1 h [26]: 0.3 | Vd [4]: 4.3 L/kg | pIC50 [1]: 8.00 | Fu (Blood): 0.028% | Fu (Brain): 0.017% | concentration at 1 h [27]: 0.112 µM | half-life [12]: 4.2 h | concentration at 1 h [16]: 0.381 µM | ED50 (Rattus norvegicus [17]): 5 mg/kg | logD [19]: 2.9 | clearance [20]: 28 mL/min/kg

Cc1cc(-c2nc3ccccc3[nH]2)nn1Cc1cc(Cl)cc2cc(C(C)C)oc12
pIC50 [2]: 7.30

Cc1cc(C(=O)O)nn1Cc1cc(Cl)cn2nc(C(C)C)cc12
pIC50 [1]: < 6.00

From ChEMBL document CHEMBL1914431, “Discovery of a novel series of nonacidic benzofuran EP1 receptor antagonists” (Bioorg Med Chem Lett, 2011)
